Source: the array DNA melting data of Ke et al. (doi:10.1101/2024.01.08.574731)

Assays:
[1] = melting temperature; fluorescence melt of hairpins on a sequencing array, two-state fit, raised by 9.35 °C to match UV melts; conditions: sodium 0.088 M
In short: (§1)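 On a sequenced MiSeq flow cell, library hairpins with annealed Cy3 and quencher oligos were imaged for Cy3 fluorescence in 2.5 °C steps up to 60 °C, in 50 mM Na-HEPES pH 8.0, 25 mM NaCl. Normalisation used pre-quench Cy3 and control constructs. Bootstrapped two-state fits gave melting temperature and folding enthalpy, combined by inverse variance across four replicates and with fitted temperatures raised by 9.35 °C to match UV melts.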

[2] = folding enthalpy; higher = less favourable; fluorescence melt of hairpins on a sequencing array, two-state fit; conditions: sodium 0.088 M
In short: as §1

## GAAGCCGAAAGGCGTTC ((((((....))).)))
[1]
  Tm: 46.7 °C
[2]
  folding enthalpy: -8.99 kcal/mol

## GAAGCCGAAAGGCTATTC ((((((....)))..)))
[1]
  Tm: 33.7 °C
[2]
  folding enthalpy: -8.63 kcal/mol

## GAAGCCGAAAGGCTTTTC ((((((....)))..)))
[1]
  Tm: 54.7 °C
[2]
  folding enthalpy: -12 kcal/mol

## GAAGCCGGAAACGGCCTC ((.((((....)))).))
[1]
  Tm: 39.2 °C
[2]
  folding enthalpy: -10 kcal/mol

## GAAGCGGGAAACCGTTTC (((.(((....))).)))
[1]
  Tm: 47.1 °C
[2]
  folding enthalpy: -28.2 kcal/mol

## GAAGCTGGAAACAACTTC ((((.((....)).))))
[1]
  Tm: 34.9 °C
[2]
  folding enthalpy: -24.2 kcal/mol

## GAAGCTGGAAACAGCTCC (.(((((....))))).)
[1]
  Tm: 39 °C
[2]
  folding enthalpy: -13.7 kcal/mol

## GAAGGAGCGAAAGCTTTC (((..(((....))))))
[1]
  Tm: 28.4 °C
[2]
  folding enthalpy: -9.13 kcal/mol

## GAAGGCCCGAAAGGGTTC (((..(((....))))))
[1]
  Tm: 25.5 °C
[2]
  folding enthalpy: -17.4 kcal/mol

## GAAGGCCGAAAGGCTTC (((.(((....))))))
[1]
  Tm: 48.7 °C
[2]
  folding enthalpy: -15.6 kcal/mol

## GAAGGCGAAAGCCACTTC ((((((....)))..)))
[1]
  Tm: 40.6 °C
[2]
  folding enthalpy: -13.1 kcal/mol

## GAAGGCGAAAGCCATTC ((((((....))).)))
[1]
  Tm: 39.7 °C
[2]
  folding enthalpy: -10.4 kcal/mol

## GAAGGCGAAAGCCTATTC ((((((....)))..)))
[1]
  Tm: 32.1 °C
[2]
  folding enthalpy: -8.36 kcal/mol

## GAAGGCGAAAGCCTGTTC ((((((....)))..)))
[1]
  Tm: 47.9 °C
[2]
  folding enthalpy: -9.93 kcal/mol

## GAAGGCGAAAGCCTTTC ((((((....))).)))
[1]
  Tm: 53.7 °C
[2]
  folding enthalpy: -10.6 kcal/mol

## GAAGGCGAAAGCCTTTTC ((((((....)))..)))
[1]
  Tm: 51.3 °C
[2]
  folding enthalpy: -11.1 kcal/mol

## GAAGGGGGAAACCCCTTC (((((((....)))))))
[1]
  Tm: 61.5 °C
[2]
  folding enthalpy: -37 kcal/mol

## GAAGGGGGAAACCCTTTC (((.(((....))).)))
[1]
  Tm: 41.1 °C
[2]
  folding enthalpy: -18.7 kcal/mol

## GAAGGTGGAAACGCTTTC (((.(.(....).).)))
[1]
  Tm: 24.2 °C
[2]
  folding enthalpy: -9.77 kcal/mol

## GAAGTACGAAAGTATTC (((.(((....))))))
[1]
  Tm: 27.1 °C
[2]
  folding enthalpy: -10.4 kcal/mol

## GAAGTAGCGAAAGCTTTC (((..(((....))))))
[1]
  Tm: 30.3 °C
[2]
  folding enthalpy: -9.46 kcal/mol

## GAAGTCCGAAAGGAGTTC (((.(((....))).)))
[1]
  Tm: 55.2 °C
[2]
  folding enthalpy: -33.7 kcal/mol

## GAAGTCGGAAACAACTTC (((((.(....).)))))
[1]
  Tm: 33.4 °C
[2]
  folding enthalpy: -27.2 kcal/mol

## GAAGTGGGAAACCACTTC (((((((....)))))))
[1]
  Tm: 59.9 °C
[2]
  folding enthalpy: -45.4 kcal/mol

## GAATAACGAAAGTTTTC (((.(((....))))))
[1]
  Tm: 29.7 °C
[2]
  folding enthalpy: -13.7 kcal/mol

## GAATACCCGAAAGGGTTC (((..(((....))))))
[1]
  Tm: 33 °C
[2]
  folding enthalpy: -7.33 kcal/mol

## GAATACGAAAGTATGTTC ((((((....)))..)))
[1]
  Tm: 32.3 °C
[2]
  folding enthalpy: -14.2 kcal/mol

## GAATAGCGAAAGCTCTTC (((.(((....))).)))
[1]
  Tm: 38.7 °C
[2]
  folding enthalpy: -19.4 kcal/mol

## GAATAGGGAAACCCATTC ((((.((....)).))))
[1]
  Tm: 29.5 °C
[2]
  folding enthalpy: -17.1 kcal/mol

## GAATATGGAAACATATTC (((((((....)))))))
[1]
  Tm: 48.1 °C
[2]
  folding enthalpy: -35.1 kcal/mol

## GAATCAGAAATGATTC ((((((....))))))
[1]
  Tm: 45.6 °C
[2]
  folding enthalpy: -32.9 kcal/mol

## GAATCAGGAAACTGATTC (((((((....)))))))
[1]
  Tm: 55.8 °C
[2]
  folding enthalpy: -42.6 kcal/mol

## GAATCCCCGAAAGGGTTC (((..(((....))))))
[1]
  Tm: 31 °C
[2]
  folding enthalpy: -14.4 kcal/mol

## GAATCCGAAAGGAGATTC ((((((....)))..)))
[1]
  Tm: 36.4 °C
[2]
  folding enthalpy: -18.7 kcal/mol

## GAATCCGAAAGGAGGTTC ((((((....)))..)))
[1]
  Tm: 26.2 °C
[2]
  folding enthalpy: -10.9 kcal/mol

## GAATCCGAAAGGATCTTC ((((((....)))..)))
[1]
  Tm: 51.3 °C
[2]
  folding enthalpy: -24.5 kcal/mol

## GAATCGCGAAAGCGTTTC (((.(((....))).)))
[1]
  Tm: 46.2 °C
[2]
  folding enthalpy: -21.9 kcal/mol

## GAATCGGAAACGATTC ((((((....))))))
[1]
  Tm: 55.7 °C
[2]
  folding enthalpy: -36.1 kcal/mol

## GAATCGGGAAACCGATTC (((((((....)))))))
[1]
  Tm: 63.6 °C
[2]
  folding enthalpy: -40.8 kcal/mol

## GAATGACGAAAGTCCTTC (((.(((....))).)))
[1]
  Tm: 38.5 °C
[2]
  folding enthalpy: -26.7 kcal/mol

## GAATGACGAAAGTCTTC (((.(((....))))))
[1]
  Tm: 34.6 °C
[2]
  folding enthalpy: -16.6 kcal/mol

## GAATGACGAAAGTCTTTC (((.(((....))).)))
[1]
  Tm: 44.6 °C
[2]
  folding enthalpy: -25.6 kcal/mol

## GAATGAGGAAACTCACTC ((.((((....)))).))
[1]
  Tm: 26 °C
[2]
  folding enthalpy: -11.2 kcal/mol

## GAATGCGAAAGCAATTC ((((((....))).)))
[1]
  Tm: 48.4 °C
[2]
  folding enthalpy: -18.7 kcal/mol

## GAATGCGAAAGCATTTTC ((((((....)))..)))
[1]
  Tm: 49 °C
[2]
  folding enthalpy: -14.6 kcal/mol
